Most compounds without a hit are left out; they make up all but 2.3% or so of the library.
PAFAH2 inh = PAFAH2 enzyme inhibitors, primary screen, biochemical, fluorescence polarization, human. actives 0.99% (n = 340,000). inhibition, % at 3.39 µM. AID 492956, 2010. recombinant PAFAH2, FP-rhodamine activity probe;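 active means inhibition above the mean over all tested compounds plus 3 SD, cut at about 30% in these data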;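 further: inhibitors block probe labeling of enzyme so polarization drops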
TDP2 absorb = human TDP2 enzyme inhibitors, primary screen, biochemical, epi absorbance, recombinant enzyme; T5PNP hydrolysis, p-nitrophenol absorbance 415 nm; Tyrosyl-DNA phosphodiesterase 2 (Homo sapiens), O95551; actives 0.34% (n = 370,000); inhibition, % at 12.8 µM;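 active means inhibition above the mean of all tested compounds plus 3 SD, set per campaign, cut at about 25% in these data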
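Assay system: recombinant human TDP2 / Reagent: T5PNP substrate at 5 mM, a TopII-DNA adduct mimic / Measured by: epi absorbance from released p-nitrophenol / Evaluation: % inhibition relative to enzyme-containing and enzyme-free wells / Control set: enzyme-free and DMSO wells / Replicates: each compound tested once, singlicate / Schedule: enzyme reaction with compound for 2 h at 37 °C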
Apaf1 inhib = inhibitors of human Apaf-1 apoptosome, primary screen, biochemical, DEVD-Rh110 fluorescence, uHTS; reconstituted apoptosome caspase-3 activity; inhibition, % at 20 µM; actives 0.71% (n = 330,000); AID 489030, 2010; active means inhibition of at least 40% at 20 µM
Target sequence (O14727 whole entry, looked up): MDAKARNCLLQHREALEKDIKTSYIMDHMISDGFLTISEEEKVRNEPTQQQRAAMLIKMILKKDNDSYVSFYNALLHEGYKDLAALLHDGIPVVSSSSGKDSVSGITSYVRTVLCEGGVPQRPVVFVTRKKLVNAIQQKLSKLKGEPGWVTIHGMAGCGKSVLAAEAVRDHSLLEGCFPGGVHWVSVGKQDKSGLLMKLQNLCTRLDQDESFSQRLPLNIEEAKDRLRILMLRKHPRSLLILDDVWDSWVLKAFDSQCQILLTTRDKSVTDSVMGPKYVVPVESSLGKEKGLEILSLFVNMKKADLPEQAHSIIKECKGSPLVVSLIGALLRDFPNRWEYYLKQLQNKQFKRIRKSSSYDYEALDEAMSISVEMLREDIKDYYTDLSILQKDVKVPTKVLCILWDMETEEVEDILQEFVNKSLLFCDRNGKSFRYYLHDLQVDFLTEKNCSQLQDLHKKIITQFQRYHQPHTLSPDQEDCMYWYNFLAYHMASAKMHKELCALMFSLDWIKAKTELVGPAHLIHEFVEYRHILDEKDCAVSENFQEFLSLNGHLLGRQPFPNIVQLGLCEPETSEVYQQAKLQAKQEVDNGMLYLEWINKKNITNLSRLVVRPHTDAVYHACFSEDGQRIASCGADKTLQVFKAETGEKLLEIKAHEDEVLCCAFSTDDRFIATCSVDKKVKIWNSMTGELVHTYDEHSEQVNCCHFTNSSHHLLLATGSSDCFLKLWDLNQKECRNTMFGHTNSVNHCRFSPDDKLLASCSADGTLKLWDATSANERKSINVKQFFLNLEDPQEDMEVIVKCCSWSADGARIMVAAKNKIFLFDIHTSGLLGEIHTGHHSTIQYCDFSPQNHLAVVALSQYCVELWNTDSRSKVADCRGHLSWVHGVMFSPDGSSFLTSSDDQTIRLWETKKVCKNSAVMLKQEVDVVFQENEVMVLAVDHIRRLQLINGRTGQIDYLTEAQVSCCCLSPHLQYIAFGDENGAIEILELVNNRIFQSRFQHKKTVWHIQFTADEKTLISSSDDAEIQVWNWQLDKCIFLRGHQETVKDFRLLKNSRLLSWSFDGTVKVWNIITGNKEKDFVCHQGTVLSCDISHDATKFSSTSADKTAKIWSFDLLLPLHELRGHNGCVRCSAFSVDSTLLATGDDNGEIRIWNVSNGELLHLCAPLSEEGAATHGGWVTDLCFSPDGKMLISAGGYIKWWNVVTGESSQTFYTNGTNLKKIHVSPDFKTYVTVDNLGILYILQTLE
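Material: reconstituted apoptosome with Apaf-1, cytochrome c, caspase-9, procaspase-3, dATP / Buffer or medium: pH 7.5 Hepes buffer with CHAPS, BSA, DTT / Also added: cytochrome c with DEVD-Rh110 / Schedule: compound with Apaf-1, dATP, procaspase-3 30 min, then 50 min reaction, room temperature / Technique: rhodamine 110 fluorescence at Ex 480/Em 540 nm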
PAFAH1B3 FP inh = PAFAH1B3 enzyme inhibitors, primary screen, biochemical, fluorescence polarization, human | Platelet-activating factor acetylhydrolase IB subunit alpha1 (Homo sapiens), Q15102 | recombinant PAFAH1B3, FP-rhodamine probe | inhibition, % at 3.39 µM | actives 0.28% (n = 340,000);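 active means inhibition above the screen-wide average of all tested compounds plus 3 SD, cut at about 25% in these data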
PAFAH1B2 FP inh = PAFAH1B2 enzyme inhibitors, primary screen, biochemical, fluorescence polarization, human; Platelet-activating factor acetylhydrolase IB subunit alpha2 (Homo sapiens), P68402; recombinant PAFAH1B2, FP-rhodamine activity probe; actives 1.2% (n = 340,000); AID 492953, 2010; inhibition, % at 3.39 µM;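 active means inhibition above the mean of all tested compounds plus 3 SD, cut at about 24% in these data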
TDP2 confirm = human TDP2 enzyme inhibitors, retest, confirmation, biochemical, epi absorbance, recombinant enzyme | shares compounds with TDP2 absorb | absorbance read-out | inhibition, % at 12.8 µM | actives 22% (n = 1,100); in the data active means inhibition above about 25%
Of the large screens only hits and unclear results are named; the others gave an inactive call (follow-up assays come after a bar, where shown); ! = repeats disagree.

COc1ccc(/C=C2/C(=O)N(Cc3ccccc3)N=C2C)cc1	TDP2 absorb 71 | TDP2 confirm inactive
CC(=O)c1ccc(NC(=S)Nc2ccc(N3CCOCC3)cc2)cc1	TDP2 absorb 28 | TDP2 confirm inactive
CCCC(=O)N1CCC[C@]2(CC[C@H](CCC#N)O2)C1	none (no result: PAFAH2 inh, Apaf1 inhib, PAFAH1B3 FP inh, PAFAH1B2 FP inh)
O=C1c2ccccc2C(=O)c2c1ccc1c(=O)n(C3CCCCC3)[nH]c21	none
Oc1c(Br)cc(/C=N/n2c(-c3ccccc3)n[nH]c2=S)cc1Br	none
COc1ccc(CCNC(=O)c2ccccc2)cc1	TDP2 absorb 70 | TDP2 confirm inactive
N#CC(C#N)=C1NC(N)=C(C#N)C(c2ccccc2)=C1C#N	TDP2 absorb 32 | TDP2 confirm 29
CN1CCN(CCOCCOc2ccc(Br)cc2Cl)CC1	TDP2 absorb 29 | TDP2 confirm inactive
COc1ccc2nc(/N=C/c3c(C)[nH]n(-c4ccc(C)cc4)c3=O)sc2c1	TDP2 absorb 31 | TDP2 confirm inactive
O=C(NC(N1CCOCC1)C(Cl)(Cl)Cl)c1ccccc1Cl (stereo unspecified)	TDP2 absorb 27 | TDP2 confirm inactive
Cc1cc(NC(=O)COC(=O)c2c(C)nn(-c3ccccc3)c2C)no1	none
COc1ccc(NCc2cc3ccccc3[nH]c2=O)cc1	none
Cc1cccc(-n2c3nc(=O)[nH]c(=O)c-3cc3cc([N+](=O)[O-])ccc32)c1	TDP2 absorb 54 (no result: Apaf1 inhib) | TDP2 confirm 47
Cc1ccc(NC(=O)OC2CC3CC2[C@H]2CCCCN2C3)cc1 (stereo partly specified)	none (no result: PAFAH2 inh, Apaf1 inhib, PAFAH1B3 FP inh, PAFAH1B2 FP inh)
COC(=O)[C@H](CC(C)C)N1Cc2nnn(Cc3ccccc3)c2-c2ccccc2S1(=O)=O	none (no result: PAFAH2 inh, Apaf1 inhib, PAFAH1B3 FP inh, PAFAH1B2 FP inh)
CC(C)Oc1ccc(S(=O)(=O)N2CCOCC2)cc1NC(=O)Cc1c(F)cccc1Cl	TDP2 absorb 29 | TDP2 confirm inactive
COc1cc(OC)c(NC(=O)CCNS(=O)(=O)c2ccc3c(c2)CC(C)N3C(C)=O)cc1Cl (stereo unspecified)	TDP2 absorb 31 | TDP2 confirm inactive
O=C(O)C1Nc2ccc(OC(F)(F)F)cc2C2C=CCC12 (stereo unspecified)	none (no result: PAFAH2 inh, TDP2 absorb, PAFAH1B3 FP inh, PAFAH1B2 FP inh)
CCC(NC(=O)Nc1ccc(O)cc1)(C(F)(F)F)C(F)(F)F	TDP2 absorb 27 | TDP2 confirm inactive
COc1cccc(-n2nnnc2SCC(=O)Nc2nc3c(s2)CCCC3)c1	none
COc1ccccc1NC(=O)OC1CC2CC1[C@H]1CCCCN1[C@H]2Cc1ccccc1 (stereo partly specified)	none (no result: PAFAH2 inh, Apaf1 inhib, PAFAH1B3 FP inh, PAFAH1B2 FP inh)
CCCCCCC[C@H](N)[C@H](O)C(=O)N(C)[C@@H](CCS(C)=O)C(=O)N[C@@H](Cc1ccc(O)cc1)C(=O)O (stereo partly specified)	none (no result: PAFAH2 inh, Apaf1 inhib, PAFAH1B3 FP inh, PAFAH1B2 FP inh)
NC(=O)c1ccc(NC(=O)COC(=O)c2ccc(Br)c(S(=O)(=O)N3CCOCC3)c2)cc1	none (no result: Apaf1 inhib)
Cc1[nH]n(-c2ccc(Cl)cc2)c(=O)c1/C=N/c1nnc(-c2ccccc2)s1	TDP2 absorb 37 | TDP2 confirm inactive
COc1ccc(C)cc1NC(=S)NN1CCN(C)CC1	TDP2 absorb 29 | TDP2 confirm inactive
COc1ccc(C(=O)NCC2CCCO2)cc1S(=O)(=O)N1CCCc2ccccc21 (stereo unspecified)	none
O=C(Nc1ccc2nc3n(c(=O)c2c1)CCCCC3)c1c(F)ccc([N+](=O)[O-])c1F	TDP2 absorb 25 | TDP2 confirm 38
N#CCC[C@@H]1CC[C@]2(CCCN(C(=O)c3ccco3)C2)O1	none (no result: PAFAH2 inh, Apaf1 inhib, PAFAH1B3 FP inh, PAFAH1B2 FP inh)
COc1ccc(CC(=O)N/N=C(/C)CC(=O)N(C)c2ccccc2)cc1	TDP2 absorb 25 | TDP2 confirm inactive
Cc1nc(COC(=O)c2cc(O)c3ccccc3c2O)cs1	TDP2 absorb 26 (no result: Apaf1 inhib) | TDP2 confirm inactive
CC(NC(=O)Nc1ccc(O)cc1)(C(F)(F)F)C(F)(F)F	TDP2 absorb 28 | TDP2 confirm inactive
CC(C)C(NC(=O)c1ccccc1)C(=O)N1CCN(C/C=C/c2ccccc2)CC1 (stereo unspecified)	none
O=C(Cn1cnc([N+](=O)[O-])c1)Nc1ccc(F)c(Cl)c1	TDP2 absorb 29 | TDP2 confirm inactive
O=C(Cn1nnc(-c2ccncc2)n1)Nc1ccc(Cl)cc1	none (no result: PAFAH2 inh, Apaf1 inhib, PAFAH1B3 FP inh, PAFAH1B2 FP inh)
O=C(CCc1ccccc1)N[C@H]1[C@H](OC(=O)c2cnccn2)CCC[C@]12C(=O)N(Cc1ccccc1)c1ccccc12	none (no result: PAFAH2 inh, Apaf1 inhib, PAFAH1B3 FP inh, PAFAH1B2 FP inh)
COC(=O)C1=C(C)N(Cc2ccc(C(F)(F)F)cc2)C(=NCc2ccccc2C(F)(F)F)NC1c1ccccc1C(F)(F)F (stereo unspecified)	none (no result: PAFAH2 inh, Apaf1 inhib, PAFAH1B3 FP inh, PAFAH1B2 FP inh)
CNc1ccc(Br)cc(C(=O)/C=C/c2cccc(OC)c2OC)c1=O	none
COc1cccc(CN(C)C(=O)c2ccc(OCC(=O)Nc3cccc(C(F)(F)F)c3)c(OC)c2)c1	none
C/C(=C\C(=O)c1ccccc1)Nc1ccc(N2CCOCC2)cc1	TDP2 absorb 33 | TDP2 confirm inactive
Nc1ccc(NC(=S)Nc2ccccc2)cc1	TDP2 absorb 32 (no result: Apaf1 inhib) | TDP2 confirm inactive
COC(=O)[C@]12C[C@H](CC(=O)NCc3ccc(C)o3)C(=O)N(Cc3cccc4ccccc34)C1=C[C@H](COCc1ccccc1)O[C@@H]2C	none (no result: PAFAH2 inh, Apaf1 inhib, PAFAH1B3 FP inh, PAFAH1B2 FP inh)
CCCCC(=Nc1ccc(N)cc1)C1=C(O)C(C(=O)OC)C(C)(C)CC1=O (stereo unspecified)	TDP2 absorb 60, Apaf1 inhib 62 | TDP2 confirm inactive
O=[N+]([O-])c1ccc(Oc2ccc(-c3nnco3)cc2)c(Cl)c1	TDP2 absorb 47 | TDP2 confirm inactive
CCOC(=O)C1(Cc2ccccc2)CCN(Cc2ccc(C(F)(F)F)cc2)CC1	none (no result: PAFAH2 inh, Apaf1 inhib, PAFAH1B3 FP inh, PAFAH1B2 FP inh)
CC1CCN(CCCNC(=O)c2ccc(CS(=O)(=O)Cc3ccccc3F)o2)CC1	none (no result: Apaf1 inhib)
C[C@H]1[C@@H](OC(=O)NCc2ccc(Cl)c(Cl)c2)CC[C@@]23CCCN2C(=O)CCC[C@@H]13	none (no result: PAFAH2 inh, Apaf1 inhib, PAFAH1B3 FP inh, PAFAH1B2 FP inh)
O=C1Nc2ccccc2C1Cc1ccccn1 (stereo unspecified)	none
C[C@@H]1CCN(C2CC2)S(=O)(=O)c2c(cccc2N2CC[C@H](N(C)C)C2)O1	none (no result: PAFAH2 inh, Apaf1 inhib, PAFAH1B3 FP inh, PAFAH1B2 FP inh)
O=C(CSc1nnc(-c2ccc(Cl)cc2)n1-c1ccccc1)Nc1ccc2c(c1)OCCO2	none (no result: PAFAH2 inh, Apaf1 inhib, PAFAH1B3 FP inh, PAFAH1B2 FP inh)
Cc1ccccc1NC(=O)[C@H]1CC(=O)O[C@@H]1c1ccccc1	none (no result: PAFAH2 inh, Apaf1 inhib, PAFAH1B3 FP inh, PAFAH1B2 FP inh)
CCN1CCN(CCOCCOc2ccccc2)CC1	TDP2 absorb 28 | TDP2 confirm inactive
Cc1cccc(NC(=O)C(Cc2ccccc2)c2nn[nH]n2)c1C (stereo unspecified)	TDP2 absorb 28 | TDP2 confirm inactive

Bioassay records (PubChem)
